Data as given in ChEMBL document CHEMBL3414540, “Synthesis, crystal structure and effect of indeno[1,2-b]indole derivatives on prostate cancer in vitro. Potential effect against MMP-9” (Eur J Med Chem, 2015).
Converted amounts (≈) assume the structure as drawn. The source made the active and inactive calls. No cut-off for these calls is given here.

Key:
[1] = (§1) Cytotoxicity against human PC3 cells after 72 hrs by XTT assay; assay type: functional, cell-based; conditions: PC-3, 72 h
In short: (§2)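 Compounds in DMSO (5-100 µg/ml, final DMSO <0.2%) were added for 72 h. XTT was then added (4 h, 37°C) and formazan read at 492 nm. IC50 is the 50% viability drop versus vehicle. Three experiments, five wells each, mean ± SEM.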

[2] = test system: LNCaP; test: Cytotoxicity against human LNCAP cells after 72 hrs by XTT assay; assay type: functional, cell-based; in short: as §2
[3] = (§3) Cytotoxicity against rat MAT-LyLu cells after 72 hrs by XTT assay; assay type: functional, cell-based; conditions: MAT-Ly-Lu; in short: as §2
[4] = test system: PC-3; test: as §1; assay type: functional, cell-based; in short: as §2
[5] = test system: MAT-Ly-Lu; test: as §3; assay type: functional, cell-based; in short: as §2
[6] = test system: PC-3; test: Inhibition of EGF-induced cell migration of human PC3 cells at cytotoxic IC50 level incubated for 24 hrs in presence of EGF by light microscopy based wound healing assay; assay type: functional
In short: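 PC-3 cells (8×10^4 per well) were grown to confluence (48 h, 37°C) and the monolayer scratched with a pipette tip. After a PBS wash, compound in fresh medium was added with […] (1 pg/ml) for 24 h. Wound area was imaged at 0 and 24 h and expressed as % closure of the original wound. Three independent experiments, mean ± SEM.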

[7] = test system: LNCaP; test: Inhibition of cell invasion of human LNCAP cells pre-treated at cytotoxic IC50 level followed by further 18 hrs incubation by matrigel coated Boyden chamber assay; assay type: functional, cell-based
In short: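 LNCaP cells (1×10^5 cells/ml) were pretreated for 24 h, then seeded in serum-free medium onto a Matrigel-coated […] membrane over medium with 20% FBS (18 h, 37°C). Invaded cells were stained with calcein (4 µg/ml in HBSS, 1 h) and fluorescence read at 485/530 nm. Inhibition is relative to vehicle. Three independent experiments, mean ± SEM.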

[8] = target: Matrix metalloproteinase-9 (Homo sapiens) (UniProt P14780); test: Inhibition of MMP9 in human PC3 cells assessed as reduction in MMP-mediated gelatinolytic activity at cytotoxic IC50 level incubated for 24 hrs by zymography; assay type: cell-based; conditions: PC-3
In short: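 PC-3 cells at 80% confluence were washed with PBS and treated in serum-free medium (24 h, 37°C). Conditioned medium was mixed 0.75:0.25 with sample buffer lacking mercaptoethanol and run on 10% SDS gels copolymerized with gelatin (1 mg/mL). MMP-9 lysis zones were quantified as % activity relative to vehicle. Three experiments, mean ± SEM.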

[9] = Inhibition of clonogenic potential of human PC3 cells grown on semi-soft agar medium assessed as colony formation at cytotoxic IC50 level incubated for 2 weeks post dose by crystal violet staining based light microscopy relative to control; assay type: functional, PC-3; parameters: scale not given: the % may be the effect or the level left
In short: (§4)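 Cells (1×10^5) in RPMI with 20% FBS and 0.3% Noble agar were layered over a 0.6% agar/RPMI base, held 15 min at room temperature, then incubated 24 h at 37°C. Compound in 1 mL medium was added the next day. After 2 weeks, cells were stained with 0.01% crystal violet (18 h, 37°C). Colony number and relative size were scored by light microscopy against vehicle. Three independent experiments, mean ± SEM.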

[10] = test system: LNCaP; test: Inhibition of clonogenic potential of human LNCAP cells grown on semi-soft agar medium assessed as colony formation at cytotoxic IC50 level incubated for 2 weeks post dose by crystal violet staining based light microscopy relative to control; assay type: functional; parameters: scale not given: the % may be the effect or the level left; in short: as §4
[11] = Inhibition of clonogenic potential of rat MAT-LyLu cells grown on semi-soft agar medium assessed as colony formation at cytotoxic IC50 level incubated for 2 weeks post dose by crystal violet staining based light microscopy relative to control; assay type: functional, MAT-Ly-Lu; parameters: scale not given: the % may be the effect or the level left; in short: as §4
[12] = Inhibition of clonogenic potential of human PC3 cells grown on semi-soft agar medium assessed as relative colony size ratio at cytotoxic IC50 level incubated for 2 weeks post dose by crystal violet staining based light microscopy (reference value: 1 +/- 0.3); assay type: functional, PC-3; in short: as §4
[13] = test system: LNCaP; test: Inhibition of clonogenic potential of human LNCAP cells grown on semi-soft agar medium assessed as relative colony size ratio at cytotoxic IC50 level incubated for 2 weeks post dose by crystal violet staining based light microscopy (reference value: 1 +/- 0.3); assay type: functional; in short: as §4
[14] = Inhibition of clonogenic potential of rat MAT-LyLu cells grown on semi-soft agar medium assessed as relative colony size ratio at cytotoxic IC50 level incubated for 2 weeks post dose by crystal violet staining based light microscopy (reference value: 1 +/- 0.05); assay type: functional, MAT-Ly-Lu; in short: as §4

Chain of Matrix metalloproteinase-9 (Homo sapiens) (P14780 whole entry): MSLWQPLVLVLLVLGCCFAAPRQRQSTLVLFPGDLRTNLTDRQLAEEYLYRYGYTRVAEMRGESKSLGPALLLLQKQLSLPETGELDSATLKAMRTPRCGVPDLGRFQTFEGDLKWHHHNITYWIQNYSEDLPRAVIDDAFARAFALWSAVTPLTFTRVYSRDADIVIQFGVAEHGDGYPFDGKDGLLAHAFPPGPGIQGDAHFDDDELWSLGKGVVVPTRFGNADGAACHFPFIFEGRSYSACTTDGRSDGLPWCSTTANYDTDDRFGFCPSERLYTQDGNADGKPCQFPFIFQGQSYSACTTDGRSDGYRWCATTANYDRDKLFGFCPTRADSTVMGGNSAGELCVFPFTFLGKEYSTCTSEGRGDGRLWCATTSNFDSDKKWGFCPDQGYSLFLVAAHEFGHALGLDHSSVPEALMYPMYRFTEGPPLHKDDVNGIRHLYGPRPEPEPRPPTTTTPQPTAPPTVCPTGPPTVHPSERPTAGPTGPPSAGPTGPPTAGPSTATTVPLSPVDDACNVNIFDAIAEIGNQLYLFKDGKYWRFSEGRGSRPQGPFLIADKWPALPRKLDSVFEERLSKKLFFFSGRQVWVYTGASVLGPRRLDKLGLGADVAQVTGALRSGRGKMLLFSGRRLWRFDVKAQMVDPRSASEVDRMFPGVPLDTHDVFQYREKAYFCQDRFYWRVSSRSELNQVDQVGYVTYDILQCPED

Row | Structure (SMILES) | IC50 [1] [µg/mL] | IC50 [2] [µg/mL] | IC50 [3] [µg/mL] | further results
1 | COc1ccc(N2C3=C(C(=O)CCC3)[C@]3(O)C(=O)c4ccccc4[C@]23O)c(OC)c1 (racemic) | > 100 | > 100 | > 100 | 
2 | O=C1CCCC2=C1[C@]1(O)C(=O)c3ccccc3[C@]1(O)N2c1ccc(Cl)cc1 (racemic) | 67.9 (≈ 178 µM) | 79.2 (≈ 207 µM) | > 100 | inhibition [4]: Dose-dependent effect; inhibition [2]: Dose-dependent effect; inhibition [5]: Dose-dependent effect
3 | COc1ccc(N2C3=C(C(=O)CC(C)(C)C3)[C@]3(O)C(=O)c4ccccc4[C@]23O)cc1OC (racemic) | > 100 | > 100 | > 100 | 
4 | CC1(C)CC(=O)C2=C(C1)N(c1ccc(Cl)c(Cl)c1)[C@@]1(O)c3ccccc3C(=O)[C@@]21O (racemic) | 10.7 (≈ 24.1 µM) | 9.57 (≈ 21.5 µM) | 5.96 (≈ 13.4 µM) | inhibition [4]: Dose-dependent effect; inhibition [2]: Dose-dependent effect; inhibition [5]: Dose-dependent effect; inhibition [6]: Active; inhibition [7]: Active; inhibition [8]: Active; Activity [9]: 0%; Activity [10]: 0%; Activity [11]: 6.35%; Ratio [12]: 0; Ratio [13]: 0; Ratio [14]: 0.16
5 | COc1ccccc1N1C2=C(C(=O)CC(C)(C)C2)[C@]2(O)C(=O)c3ccccc3[C@]12O (racemic) | > 100 | > 100 | > 100 | 
6 | COc1cc(N2C3=C(C(=O)CCC3)[C@]3(O)C(=O)c4ccccc4[C@]23O)cc(OC)c1OC (racemic) | > 100 | > 100 | > 100 | 
7 | Cc1cccc(N2C3=C(C(=O)CCC3)[C@]3(O)C(=O)c4ccccc4[C@]23O)c1 (racemic) | > 100 | > 100 | > 100 | 
8 | COc1ccc(N2C3=C(C(=O)CC(C)(C)C3)[C@]3(O)C(=O)c4ccccc4[C@]23O)cc1 (racemic) | > 100 | > 100 | > 100 | 
9 | COc1ccc(N2C3=C(C(=O)CC(C)(C)C3)[C@]3(O)C(=O)c4ccccc4[C@]23O)c(OC)c1 (racemic) | > 100 | > 100 | > 100 | 
10 | COc1cccc(N2C3=C(C(=O)CCC3)[C@]3(O)C(=O)c4ccccc4[C@]23O)c1 (racemic) | > 100 | > 100 | > 100 | 
11 | Cc1ccccc1N1C2=C(C(=O)CC(C)(C)C2)[C@]2(O)C(=O)c3ccccc3[C@]12O (racemic) | > 100 | > 100 | > 100 | 
12 | O=C1CCCC2=C1[C@]1(O)C(=O)c3ccccc3[C@]1(O)N2c1ccc(Br)cc1 (racemic) | > 100 | > 100 | > 100 | 
13 | Cc1cc(C)cc(N2C3=C(C(=O)CC(C)(C)C3)[C@]3(O)C(=O)c4ccccc4[C@]23O)c1 (racemic) | > 100 | > 100 | > 100 | 
14 | Cc1cc(N)c2ccccc2[n+]1CCCCCCCCCC[n+]1c(C)cc(N)c2ccccc21 [DEQUALINIUM] | 24.6 | 4.94 | 10.3 | inhibition [4]: Dose-dependent effect; inhibition [2]: Dose-dependent effect; inhibition [5]: Dose-dependent effect
15 | CC1(C)CC(=O)C2=C(C1)N(c1ccc(Br)cc1)[C@@]1(O)c3ccccc3C(=O)[C@@]21O (racemic) | > 100 | > 100 | > 100 | 
16 | Cc1cccc(N2C3=C(C(=O)CC(C)(C)C3)[C@]3(O)C(=O)c4ccccc4[C@]23O)c1 (racemic) | > 100 | > 100 | > 100 | 
17 | COc1ccc(OC)c(N2C3=C(C(=O)CC(C)(C)C3)[C@]3(O)C(=O)c4ccccc4[C@]23O)c1 (racemic) | > 100 | > 100 | > 100 | 
18 | COc1ccc(N2C3=C(C(=O)CCC3)[C@]3(O)C(=O)c4ccccc4[C@]23O)cc1 (racemic) | > 100 | > 100 | > 100 | 
